From the array DNA melting data of Ke et al. (doi:10.1101/2024.01.08.574731) come the findings set out here.

A short description of series [1]: folding enthalpy; higher = less favourable; fluorescence melt of hairpins on a sequencing array, two-state fit. Conditions: sodium 0.088 M. Put shortly:
(§1)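 In 50 mM Na-HEPES pH 8.0 containing 25 mM NaCl, hairpins from the library on a sequenced MiSeq flow cell were imaged for Cy3 fluorescence at 2.5 °C steps up to 60 °C, with Cy3 and quencher oligos annealed. After normalisation to pre-quench Cy3 and to control constructs, two-state fits with bootstrapping gave melting temperature and folding enthalpy. Four replicates were combined by inverse-variance weighting, and fitted temperatures were shifted up by 9.35 °C to match UV melts.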

Series [2] is described as follows: melting temperature; fluorescence melt of hairpins on a sequencing array, two-state fit, raised by 9.35 °C to match UV melts. Particulars: sodium 0.088 M. Put shortly:
as §1

Consider GATCGGGGAAACCCGACC (.(((((....))))).), for which the folding enthalpy in series [1] is -13.6 kcal/mol. In series [2], the Tm came to 43.5 °C.
Consider GATCGGGGAAACCCGATC (((((((....))))))), for which the folding enthalpy in series [1] was -42.5 kcal/mol. Also, in series [2], the Tm stood at 69 °C.
The like results for GATCGGGGAAACCTGGTC ((.(.((....)).).)) were, in that order, -22.6 kcal/mol and 36.3 °C.
As for GATCGGGGGACCGATC ((((((....)))))), in series [1], the folding enthalpy was -36.2 kcal/mol. Besides, the Tm in series [2] is 61.9 °C.
The matching figures for GATCGGGGGGCCGATC ((((((....)))))): -53.6 kcal/mol and 57.3 °C.
Take GATCGGGGGTCCGATC ((((((....)))))): the folding enthalpy in series [1] is -34.3 kcal/mol. Also, the Tm in series [2] stood at 57 °C.
The matching figures for GATCGGGGTTCCGATC ((((((....)))))): -36.9 kcal/mol and 59 °C.
The like results for GATCGGGTCTCCGATC ((((((....)))))) were, in that order, -41.2 kcal/mol and 59.1 °C.
The like results for GATCGGTAAGCCGATC ((((((....)))))) were, in that order, -49.4 kcal/mol and 58.9 °C.
In the case of GATCGGTACGCCGATC ((((((....)))))), the folding enthalpy in series [1] was -38.6 kcal/mol. Moreover, the Tm in series [2] came to 63.6 °C.
The matching figures for GATCGGTATACCGATC ((((((....)))))): -36.7 kcal/mol and 64.3 °C.
The matching figures for GATCGGTATCCCGATC ((((((....)))))): -34.5 kcal/mol and 57.3 °C.
As for GATCGGTCAACCGATC ((((((....)))))), in series [1], the folding enthalpy was -39.2 kcal/mol. Further, in series [2], the Tm stood at 57.5 °C.
The matching figures for GATCGGTCCACCGATC ((((((....)))))): -50 kcal/mol and 60.9 °C.
In the case of GATCGGTCTACCGATC ((((((....)))))), in series [1], the folding enthalpy is -39.3 kcal/mol. Moreover, the Tm in series [2] stood at 62.3 °C.
The like results for GATCGGTGAGCCGATC ((((((....)))))) were, in that order, -48.6 kcal/mol and 60.8 °C.
For the sequence GATCGGTTCTCCGATC ((((((....)))))), in series [1], the folding enthalpy was -44.3 kcal/mol. The Tm in series [2] worked out at 60.6 °C.
The matching figures for GATCGGTTGACCGATC ((((((....)))))): -33.9 kcal/mol and 60.3 °C.
The matching figures for GATCGGTTGCCCGATC ((((((....)))))): -32.5 kcal/mol and 57.2 °C.
The matching figures for GATCGGTTTACCGATC ((((((....)))))): -37.4 kcal/mol and 68.6 °C.
For GATCGTAAGGACGATC ((((((....)))))), the folding enthalpy in series [1] was -31.8 kcal/mol. In series [2], the Tm came out at 53.4 °C.
The matching figures for GATCGTAATGACGATC ((((((....)))))): -34.3 kcal/mol and 52.8 °C.
The matching figures for GATCGTACAACGATC ((((((...)))))): -37.4 kcal/mol and 56.5 °C.
As to GATCGTACAGACGATC ((((((....)))))), the folding enthalpy in series [1] was -54.1 kcal/mol. Further, in series [2], the Tm came out at 52.5 °C.
The like results for GATCGTACGAACGATC ((((((....)))))) were, in that order, -34.3 kcal/mol and 53.3 °C.
The like results for GATCGTACGCACGATC ((((((....)))))) were, in that order, -37.4 kcal/mol and 55.1 °C.
The matching figures for GATCGTAGAAACGATC ((((((....)))))): -35.2 kcal/mol and 51.1 °C.
For the sequence GATCGTATAAACGATC ((((((....)))))), the folding enthalpy in series [1] is -31.9 kcal/mol. Moreover, the Tm in series [2] was 54.7 °C.
Turning to GATCGTATATACGATC ((((((....)))))), the folding enthalpy in series [1] is -35.1 kcal/mol. Moreover, the Tm in series [2] is 56.6 °C.
The matching figures for GATCGTATTGACGATC ((((((....)))))): -22.8 kcal/mol and 55 °C.
The like results for GATCGTCAATACGATC ((((((....)))))) were, in that order, -39.2 kcal/mol and 54.6 °C.
The matching figures for GATCGTCACCACGATC ((((((....)))))): -40.9 kcal/mol and 54 °C.
Turning to GATCGTCACTACGATC ((((((....)))))), the folding enthalpy in series [1] is -46.1 kcal/mol. Besides, in series [2], the Tm was 55 °C.
The matching figures for GATCGTCAGACGATC ((((((...)))))): -35.2 kcal/mol and 52.5 °C.
Take GATCGTCAGCACGATC ((((((....)))))): the folding enthalpy in series [1] was -27.8 kcal/mol. Moreover, the Tm in series [2] came to 52.6 °C.
Take GATCGTCATCACGATC ((((((....)))))): in series [1], the folding enthalpy is -43.8 kcal/mol. The Tm in series [2] is 52.2 °C.
The like results for GATCGTCATGACGATC ((((((....)))))) were, in that order, -40.3 kcal/mol and 61.4 °C.
The like results for GATCGTCCATACGATC ((((((....)))))) were, in that order, -41.8 kcal/mol and 54.8 °C.
